# Experimental data of several laboratories.
# Target: 5-hydroxytryptamine receptor 3A (HTR3A, Homo sapiens, UniProt P46098)
# Tested at: 10 µM
# One construct used (P46098 24-478): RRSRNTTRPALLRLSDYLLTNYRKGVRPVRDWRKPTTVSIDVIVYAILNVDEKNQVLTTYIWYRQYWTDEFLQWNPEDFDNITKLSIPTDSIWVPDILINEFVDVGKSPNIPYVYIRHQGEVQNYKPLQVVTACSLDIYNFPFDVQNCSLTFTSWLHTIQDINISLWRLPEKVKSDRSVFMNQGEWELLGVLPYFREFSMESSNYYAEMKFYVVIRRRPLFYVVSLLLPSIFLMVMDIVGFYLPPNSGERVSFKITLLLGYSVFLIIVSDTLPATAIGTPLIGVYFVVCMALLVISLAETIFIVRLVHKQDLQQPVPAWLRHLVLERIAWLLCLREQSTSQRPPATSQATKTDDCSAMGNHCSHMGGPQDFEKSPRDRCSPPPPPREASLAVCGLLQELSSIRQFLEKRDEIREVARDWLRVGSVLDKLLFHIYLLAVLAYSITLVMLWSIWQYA
SMILES,read-out,technique,measurement,value
c1ccc(C(NCCNC(c2ccccc2)c2ccccc2)c2ccccc2)cc1,cell-free assay,,inhibition,-16%
COc1ccc(N=Nc2ccc3[nH]cc(CCN(C)C)c3c2)cc1,ligand displacement,radioligand,inhibition,< 50%
Cn1cncc1[C@@](O)(COc1ccc(C#N)cc1-c1ccc(OC(F)(F)F)cc1)c1ccc(C#N)cc1,cell-free assay,,inhibition,-0.62%
COc1cc2c3c(c1OC)-c1cc4c(cc1CC3N(C)CC2)OCO4 (racemic),ligand displacement,radioligand,inhibition,44.6%
CC(C)N1CCC[C@H]1CNC(=O)c1cn(C2CCCC2)c(=O)c2c1c1ccccc1n2C,ligand displacement,radioligand,inhibition,-4%
Cc1c(N2CCNCC2)nc2ccc(Br)cc2c1C(=O)NC[C@H](CCC(=O)O)c1ccccc1Cl,cell-free assay,,inhibition,86%
Nc1ncc(-c2nc(N3CCOCC3)nc(N3CCOCC3)n2)c(C(F)F)n1,cell-free assay,,remaining signal,100%
C[C@H](C(=O)N[C@H]1COc2ccccc2[C@@H]1S(C)(=O)=O)c1ccc(F)cc1,cell-free assay,,inhibition,6%
CC(C)Cn1cnc2c(N)nc3ccccc3c21,ligand displacement,radioligand,inhibition,8%
CCN(CC)CCCC[C@H](NC(=O)[C@H](CC(C)C)NC(=O)[C@H](C)NC(=O)[C@H](Cc1ccccc1)NC(=O)c1ccc(C(C)(C)C)cc1)C(=O)N[C@@H](CO)C(=O)OC,ligand displacement,radioligand,inhibition,-21%
Clc1ccc2c(C3CCN(CCc4c[nH]c5ccccc45)CC3)c[nH]c2c1,ligand displacement,radioligand,inhibition,38%
